Reference: ChEMBL document CHEMBL1153478, “Discovery of imidazo[1,2-a]pyridines as potent MCH1R antagonists” (Bioorg Med Chem Lett, 2009)

Columns and labels:
[1] = biological target: T1, Melanin-concentrating hormone receptor 1 (Homo sapiens, UniProt Q99705); assay: Displacement of [125I]MCH from human MCH1 receptor
Method in brief: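 Competition binding on membranes from CHO cells expressing human MCH1R, with [125I]-MCH as radioligand displaced by test compounds; IC50 reported as the mean of 2 experiments.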

[2] = biological target: T1, Melanin-concentrating hormone receptor 1; assay: Antagonist activity at human MCH1 receptor expressed in CHO cells assessed as inhibition of MCH-induced intracellular calcium level by FLIPR assay; format: functional, cell-based
[3] = Plasma concentration in Sprague-Dawley rat at 10 mg/kg, po after 2 hrs; format: ADME, organism-based; design: dose 10 mg/kg, route oral
Method in brief: (§1)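 Single oral dose of 10 mg/kg given to SD rats. Plasma (µM) and brain (nmol/g) levels were measured 2 h after dosing. Values are means of 3 experiments.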

Brain = assay: Drug level in Sprague-Dawley rat brain at 10 mg/kg, po after 2 hrs; format: ADME, organism-based; design: dose 10 mg/kg, route oral; conditions: in vivo; method in brief: as §1

T1 sequence (Q99705 whole entry): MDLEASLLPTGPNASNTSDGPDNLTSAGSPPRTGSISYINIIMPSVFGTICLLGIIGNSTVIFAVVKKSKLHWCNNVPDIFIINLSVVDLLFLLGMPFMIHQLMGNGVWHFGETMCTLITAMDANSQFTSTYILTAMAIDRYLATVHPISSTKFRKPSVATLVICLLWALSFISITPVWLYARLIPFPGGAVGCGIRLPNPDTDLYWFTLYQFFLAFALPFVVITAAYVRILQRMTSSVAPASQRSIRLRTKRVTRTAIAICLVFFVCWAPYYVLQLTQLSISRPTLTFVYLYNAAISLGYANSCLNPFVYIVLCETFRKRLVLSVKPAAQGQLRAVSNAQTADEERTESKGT

Row | IC50 [1] [nM] | IC50 [2] [nM] | concentration at 2 h [3] [µM] | Drug uptake (Brain) [nmol/g] | Structure (SMILES)
1 | 7.1 |  |  |  | CC(C)(C)c1cn2cc(NC(=O)c3ccc(-c4ccc(C(F)(F)F)cc4)cc3)ccc2n1
2 | 160 |  |  |  | Cc1c(C2CC2)nc2ccc(NC(=O)c3ccc(-c4cnc(C(F)(F)F)nc4)cc3)cn12
3 | 20 |  |  |  | CCc1c(C2CC2)nc2ccc(NC(=O)c3ccc(-c4ccc(C(F)(F)F)cc4)cc3)cn12
4 | 35 |  |  |  | CC(=O)N(C)Cc1cn2cc(NC(=O)c3ccc(-c4ccc(C(F)(F)F)cc4)cc3)ccc2n1
5 | 4.4 | 20 | 5 | 2.5 | Cc1c(C2CC2)nc2ccc(NC(=O)c3ccc(-c4ccc(F)nc4)cc3)cn12
6 |  | 26 |  |  | Cc1c(C2CC2)nc2ccc(NC(=O)c3ccc(-c4ccccn4)cc3)cn12
7 | 330 |  |  |  | CC(O)c1c(C2CC2)nc2ccc(NC(=O)c3ccc(-c4ccc(C(F)(F)F)cc4)cc3)cn12 (stereo not given)
8 | 11 |  |  |  | CCCc1cn2cc(NC(=O)c3ccc(-c4ccc(C(F)(F)F)cc4)cc3)ccc2n1
9 | 30 |  |  |  | CC(O)c1cn2cc(NC(=O)c3ccc(-c4ccc(C(F)(F)F)cc4)cc3)ccc2n1 (stereo not given)
10 | 8.2 |  |  |  | O=C(Nc1ccc2nc(C3CC3)cn2c1)c1ccc(-c2ccc(C(F)(F)F)cn2)cc1
11 | 140 |  |  |  | O=C(Nc1ccc2nc(C3CC3)cn2c1)c1ccc(-c2ccccn2)cc1
12 | 5.4 |  |  |  | CC(C)c1cn2cc(NC(=O)c3ccc(-c4ccc(C(F)(F)F)cc4)cc3)ccc2n1
13 | 5.6 |  |  |  | O=C(Nc1ccc2nc(C3CC3)cn2c1)c1ccc(-c2ccc(C(F)(F)F)cc2)cc1
14 | 4.6 |  |  |  | Cc1cn2cc(NC(=O)c3ccc(-c4ccc(C(F)(F)F)cc4)cc3)ccc2n1
15 | 61 | 217 |  |  | Cc1c(C2CC2)nc2ccc(NC(=O)c3ccc(-c4ccc(F)nc4)nc3)cn12
16 | 6.8 | 29 |  |  | Cc1c(C2CC2)nc2ccc(NC(=O)c3ncc(-c4ccc(F)cc4)cn3)cn12
17 | 5.4 | 90 |  |  | Cc1c(C2CC2)nc2ccc(NC(=O)c3ccc(-c4ccc(F)cn4)cc3)cn12
18 | 44 | 121 |  |  | Cc1c(C2CC2)nc2ccc(NC(=O)c3ccc(-c4ccc(F)nc4)cn3)cn12

Row | IC50 [1] [nM] | IC50 [2] [nM] | concentration at 2 h [3] [µM] | Drug uptake (Brain) [nmol/g] | Structure (SMILES)
19 | 17 |  |  |  | CC(C)(O)c1cn2cc(NC(=O)c3ccc(-c4ccc(C(F)(F)F)cc4)cc3)ccc2n1
20 |  | 59 |  |  | Cc1c(C2CC2)nc2ccc(NC(=O)c3ccc(-c4ccc(F)cc4)cn3)cn12
21 | 300 |  |  |  | O=C(Nc1ccc2nccn2c1)c1ccc(-c2ccc(C(F)(F)F)cc2)cc1
22 | 320 |  |  |  | CC(=O)c1c(C2CC2)nc2ccc(NC(=O)c3ccc(-c4ccc(C(F)(F)F)cc4)cc3)cn12
23 | 3.5 | 1000 | 1.4 | 1.6 | Cc1c(C2CC2)nc2ccc(NC(=O)c3ccc(-c4ccc(C(F)(F)F)cn4)cc3)cn12
24 | 260 |  |  |  | O=C(Nc1ccc2nc(C3CC3)c(C3CC3)n2c1)c1ccc(-c2ccc(C(F)(F)F)cc2)cc1
25 | 11 |  |  |  | O=C(Nc1ccc2nc(C3CC3)c(CO)n2c1)c1ccc(-c2ccc(C(F)(F)F)cc2)cc1
26 | 4 | 94 |  |  | Cc1c(C2CC2)nc2ccc(NC(=O)c3ccc(-c4ccc(F)cc4)nc3)cn12
27 | 6 | 122 |  |  | COc1ccc(-c2ccc(C(=O)Nc3ccc4nc(C5CC5)c(C)n4c3)cc2)nc1
28 | 130 |  |  |  | O=C(Nc1ccc2nc(CO)cn2c1)c1ccc(-c2ccc(C(F)(F)F)cc2)cc1
29 | 102 | 164 |  |  | Cc1c(C2CC2)nc2ccc(NC(=O)c3ncc(-c4ccc(F)nc4)cn3)cn12
30 | 4.8 |  |  |  | Cc1c(C2CC2)nc2ccc(NC(=O)c3ccc(-c4ccc(C(F)(F)F)cc4)cc3)cn12
31 | 4.8 | 85 |  |  | Cc1ccc(-c2ccc(C(=O)Nc3ccc4nc(C5CC5)c(C)n4c3)cc2)nc1
32 | 48 | 94 |  |  | Cc1c(C2CC2)nc2ccc(NC(=O)c3ccc(-c4ccc(S(C)(=O)=O)cn4)cc3)cn12
33 | 83 |  |  |  | CN(C)Cc1cn2cc(NC(=O)c3ccc(-c4ccc(C(F)(F)F)cc4)cc3)ccc2n1
34 | 2.5 | 70 |  |  | Cc1c(C2CC2)nc2ccc(NC(=O)c3cnc(-c4ccc(F)cc4)cn3)cn12
35 | 2.2 | 100 |  |  | Cc1c(C2CC2)nc2ccc(NC(=O)c3ccc(-c4ccc(Cl)cn4)cc3)cn12
36 | 4 | 109 |  |  | Cc1c(C2CC2)nc2ccc(NC(=O)c3ccc(-c4ccc(C(F)(F)F)nc4)cc3)cn12

Row | Structure (SMILES) | IC50 [1] [nM] | IC50 [2] [nM] | concentration at 2 h [3] [µM] | Drug uptake (Brain) [nmol/g]
37 | CCOC(=O)c1cn2cc(NC(=O)c3ccc(-c4ccc(C(F)(F)F)cc4)cc3)ccc2n1 | > 1000 |  |  | 
